Laboratory results: ChEMBL document CHEMBL3797163, “Tryptic Stability of Synthetic Bactenecin Derivatives Is Determined by the Side Chain Length of Cationic Residues and the Peptide Conformation” (J Med Chem, 2016)
≈ marks a conversion by molar mass, not a printed value. Square brackets hold non-standard residues; d marks the D form. Peptide text beside a SMILES is read from it. hArg = N=C(N)NCCCC[C@H](N)C(=O)O; Orn = NCCC[C@H](N)C(=O)O; Dab = NCC[C@H](N)C(=O)O

Assays:
[1] = Stability of compound assessed as bovine trypsin mediated degradation at 2 to 5 mM after 2 hrs by HPLC/MS analysis; format: ADME, Bos taurus; conditions: cattle, isolated protein, 5000 µM
Summary of the method: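 Bovine pancreatic trypsin (salt-free) was freshly dissolved at 1 mg per 50 mL in 0.1 M NH4HCO3, pH 8.2, and added to peptide, which was diluted from 2˗5 mM stocks to a final 60 µM. Reactions were shaken at 37 °C and sampled at 2 h and 24 h. Aliquots were quenched with acetic acid/TFA and analysed by RP-HPLC (C18, 220 nm) and direct-injection ESI-MS. No-enzyme samples served as controls.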

Bacillus subtilis = assay: Antimicrobial activity against Bacillus subtilis C626 incubated overnight by microdilution method; format: functional
Summary of the method: (§1)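 Broth microdilution in Mueller-Hinton broth. Peptides were serially diluted 2-fold in water at twice the final concentration, then mixed 1:1 with bacteria in 2× MHB to a final 2˗7 × 10^5 CFU/mL. Plates were incubated overnight at 37 °C. MIC was taken as the lowest concentration showing no growth.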

Escherichia coli = assay: Antimicrobial activity against Escherichia coli O157:H7 incubated overnight by microdilution method; format: functional
Summary of the method: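 Broth microdilution in Mueller-Hinton broth. Peptides were serially diluted twofold in water at 2× final concentration and mixed 1:1 with bacteria in 2× MHB, giving a final inoculum of 2-7 × 10^5 CFU/mL. Plates were incubated overnight at 37 °C. MIC was read as the lowest concentration with no visible growth.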

Acinetobacter baumannii = assay: Antimicrobial activity against Acinetobacter baumannii ATCC 17978 incubated overnight by microdilution method; format: functional; summary of the method: as §1
Staphylococcus aureus = assay: Antimicrobial activity against Staphylococcus aureus C622 incubated overnight by microdilution method; format: functional; summary of the method: as §1

| SMILES | Stability [1] | MIC (Bacillus subtilis) [µM] | MIC (Escherichia coli) [µM] | MIC (Acinetobacter baumannii) [µM] | MIC (Staphylococcus aureus) [µM] |
| --- | --- | --- | --- | --- | --- |
| CC[C@@H](C)[C@@H](NC(=O)[C@@H](Cc1c[nH]c2ccccc12)NC(=O)[C@@H](CCCCN)NC(=O)[C@@H](Cc1c[nH]c2ccccc12)NC(=O)[C@@H](Cc1c[nH]c2ccccc12)NC(=O)[C@@H](CCCNC(=N)N)NC(=O)[C@H](N)CCCCN)C(=O)N[C@H](CCCNC(=N)N)C(=O)N[C@H](Cc1c[nH]c2ccccc12)C(N)=O | Stable |  |  |  |  |
| N=C(N)NCCCC[C@H](NC(=O)[C@H](CCCCNC(=N)N)NC(=O)[C@H](Cc1c[nH]c2ccccc12)NC(=O)[C@@H](Cc1c[nH]c2ccccc12)NC(=O)[C@@H](CCN)NC(=O)[C@@H](Cc1c[nH]c2ccccc12)NC(=O)[C@H](Cc1c[nH]c2ccccc12)NC(=O)[C@@H](CCCCNC(=N)N)NC(=O)[C@@H](N)CCN)C(N)=O | Unstable | 40 (≈ 58.9 µg/mL) | 2.5 (≈ 3.68 µg/mL) | 40 (≈ 58.9 µg/mL) | 5 (≈ 7.36 µg/mL) |
| CC[C@H](C)[C@H](NC(=O)[C@H](Cc1c[nH]c2ccccc12)NC(=O)[C@H](CCCNC(=N)N)NC(=O)[C@H](Cc1c[nH]c2ccccc12)NC(=O)[C@H](Cc1c[nH]c2ccccc12)NC(=O)[C@H](CCCCN)NC(=O)[C@@H](N)CCCNC(=N)N)C(=O)N[C@@H](CCCCN)C(=O)N[C@@H](Cc1c[nH]c2ccccc12)C(N)=O (H-RKWWRWIKW-NH2) | Unstable | 20 (≈ 28.9 µg/mL) | 1.25 (≈ 1.8 µg/mL) | 5 (≈ 7.22 µg/mL) | 2.5 (≈ 3.61 µg/mL) |
| N=C(N)NCCC[C@@H](N)C(=O)N[C@H](CCCNC(=N)N)C(=O)N[C@H](Cc1c[nH]c2ccccc12)C(=O)N[C@H](Cc1c[nH]c2ccccc12)C(=O)N[C@H](CCCCN)C(=O)N[C@H](Cc1c[nH]c2ccccc12)C(=O)N[C@H](Cc1c[nH]c2ccccc12)C(=O)N[C@H](CCCNC(=N)N)C(=O)N[C@H](CCCCN)C(N)=O | Stable | 20 (≈ 29.7 µg/mL) | 1.25 (≈ 1.86 µg/mL) |  | 5 (≈ 7.43 µg/mL) |
| CN[C@@H](CC(C)C)C(=O)N[C@H]1C(=O)N[C@@H](CC(N)=O)C(=O)N[C@H]2C(=O)N[C@H]3C(=O)N[C@H](C(=O)N[C@@H](C(=O)O)c4cc(O)cc(O)c4-c4cc3ccc4O)[C@H](O)c3ccc(c(Cl)c3)Oc3cc2cc(c3O[C@H]2O[C@@H](CO)[C@H](O)[C@@H](O)[C@@H]2O[C@@H]2C[C@@](C)(N)[C@@H](O)[C@@H](C)O2)Oc2ccc(cc2Cl)[C@H]1O |  | 1 (≈ 1.45 µg/mL) | > 32 | > 32 | 1 (≈ 1.45 µg/mL) |
| CC[C@@H](C)[C@@H](NC(=O)[C@@H](CCCNC(=N)N)NC(=O)[C@H](N)Cc1c[nH]c2ccccc12)C(=O)N[C@H](Cc1c[nH]c2ccccc12)C(=O)N[C@H](CCCCN)C(=O)N[C@H](Cc1c[nH]c2ccccc12)C(=O)N[C@H](Cc1c[nH]c2ccccc12)C(=O)N[C@H](CCCNC(=N)N)C(=O)N[C@H](CCCCN)C(N)=O | Stable |  |  |  |  |
| NCCC[C@H](NC(=O)[C@H](CCCN)NC(=O)[C@H](Cc1c[nH]c2ccccc12)NC(=O)[C@H](Cc1c[nH]c2ccccc12)NC(=O)[C@H](CCCN)NC(=O)[C@H](Cc1c[nH]c2ccccc12)NC(=O)[C@H](Cc1c[nH]c2ccccc12)NC(=O)[C@H](CCCN)NC(=O)[C@@H](N)CCCN)C(N)=O (H-[Orn][Orn]WW[Orn]WW[Orn][Orn]-NH2) | Unstable | 40 (≈ 53.3 µg/mL) | 2.5 (≈ 3.33 µg/mL) | > 80 | 20 (≈ 26.7 µg/mL) |
| CC[C@H](C)[C@H](NC(=O)[C@H](Cc1c[nH]c2ccccc12)NC(=O)[C@H](CCCN)NC(=O)[C@H](Cc1c[nH]c2ccccc12)NC(=O)[C@H](Cc1c[nH]c2ccccc12)NC(=O)[C@H](CCCN)NC(=O)[C@@H](N)CCCN)C(=O)N[C@@H](CCCN)C(=O)N[C@@H](Cc1c[nH]c2ccccc12)C(N)=O (H-[Orn][Orn]WW[Orn]WI[Orn]W-NH2) | Unstable | 10 (≈ 13.3 µg/mL) | 1.25 (≈ 1.66 µg/mL) | 10 (≈ 13.3 µg/mL) | 5 (≈ 6.66 µg/mL) |
| CC[C@H](C)[C@H](NC(=O)[C@H](Cc1c[nH]c2ccccc12)NC(=O)[C@H](CCCCNC(=N)N)NC(=O)[C@H](Cc1c[nH]c2ccccc12)NC(=O)[C@H](Cc1c[nH]c2ccccc12)NC(=O)[C@H](CCCCNC(=N)N)NC(=O)[C@@H](N)CCCCNC(=N)N)C(=O)N[C@@H](CCCCNC(=N)N)C(=O)N[C@@H](Cc1c[nH]c2ccccc12)C(N)=O (H-[hArg][hArg]WW[hArg]WI[hArg]W-NH2) | Unstable | 5 (≈ 7.78 µg/mL) | 2.5 (≈ 3.89 µg/mL) | 5 (≈ 7.78 µg/mL) | 2.5 (≈ 3.89 µg/mL) |
| N=C(N)NCCCC[C@H](NC(=O)[C@H](CCCCNC(=N)N)NC(=O)[C@H](Cc1c[nH]c2ccccc12)NC(=O)[C@@H](Cc1c[nH]c2ccccc12)NC(=O)[C@@H](CCCN)NC(=O)[C@@H](Cc1c[nH]c2ccccc12)NC(=O)[C@H](Cc1c[nH]c2ccccc12)NC(=O)[C@H](CCCCNC(=N)N)NC(=O)[C@H](N)CCCN)C(N)=O | Unstable | 40 (≈ 60 µg/mL) | 2.5 (≈ 3.75 µg/mL) | 40 (≈ 60 µg/mL) | 5 (≈ 7.5 µg/mL) |
| CC[C@H](C)[C@H](NC(=O)[C@H](Cc1c[nH]c2ccccc12)NC(=O)[C@H](CCN)NC(=O)[C@H](Cc1c[nH]c2ccccc12)NC(=O)[C@H](Cc1c[nH]c2ccccc12)NC(=O)[C@H](CCCCNC(=N)N)NC(=O)[C@@H](N)CCN)C(=O)N[C@@H](CCCCNC(=N)N)C(=O)N[C@@H](Cc1c[nH]c2ccccc12)C(N)=O (H-[Dab][hArg]WW[Dab]WI[hArg]W-NH2) | Unstable | 20 (≈ 28.3 µg/mL) | 1.25 (≈ 1.77 µg/mL) | 5 (≈ 7.08 µg/mL) | 5 (≈ 7.08 µg/mL) |
| CC[C@H](C)[C@H](NC(=O)[C@H](Cc1c[nH]c2ccccc12)NC(=O)[C@H](CCCN)NC(=O)[C@H](Cc1c[nH]c2ccccc12)NC(=O)[C@H](Cc1c[nH]c2ccccc12)NC(=O)[C@H](CCCCNC(=N)N)NC(=O)[C@@H](N)CCCN)C(=O)N[C@@H](CCCCNC(=N)N)C(=O)N[C@@H](Cc1c[nH]c2ccccc12)C(N)=O (H-[Orn][hArg]WW[Orn]WI[hArg]W-NH2) | Unstable | 20 (≈ 28.9 µg/mL) | 1.25 (≈ 1.8 µg/mL) | 5 (≈ 7.22 µg/mL) | 5 (≈ 7.22 µg/mL) |
| N=C(N)NCCC[C@H](NC(=O)[C@H](CCCNC(=N)N)NC(=O)[C@H](Cc1c[nH]c2ccccc12)NC(=O)[C@H](Cc1c[nH]c2ccccc12)NC(=O)[C@H](CCCCN)NC(=O)[C@H](Cc1c[nH]c2ccccc12)NC(=O)[C@H](Cc1c[nH]c2ccccc12)NC(=O)[C@H](CCCNC(=N)N)NC(=O)[C@@H](N)CCCCN)C(N)=O | Unstable | 40 (≈ 59.5 µg/mL) | 2.5 (≈ 3.72 µg/mL) | 40 (≈ 59.5 µg/mL) | 5 (≈ 7.43 µg/mL) |
| CC[C@H](C)[C@H](NC(=O)[C@H](Cc1c[nH]c2ccccc12)NC(=O)[C@H](CCCCN)NC(=O)[C@H](Cc1c[nH]c2ccccc12)NC(=O)[C@H](Cc1c[nH]c2ccccc12)NC(=O)[C@H](CCCNC(=N)N)NC(=O)[C@@H](N)CCCCN)C(=O)N[C@@H](CCCNC(=N)N)C(=O)N[C@@H](Cc1c[nH]c2ccccc12)C(N)=O | Unstable | 20 (≈ 28.9 µg/mL) | 1.25 (≈ 1.8 µg/mL) | 5 (≈ 7.22 µg/mL) | 5 (≈ 7.22 µg/mL) |
| N=C(N)NCCCC[C@H](NC(=O)[C@@H](CCCCNC(=N)N)NC(=O)[C@H](Cc1c[nH]c2ccccc12)NC(=O)[C@H](Cc1c[nH]c2ccccc12)NC(=O)[C@H](CCCCNC(=N)N)NC(=O)[C@H](Cc1c[nH]c2ccccc12)NC(=O)[C@@H](Cc1c[nH]c2ccccc12)NC(=O)[C@@H](CCCCNC(=N)N)NC(=O)[C@@H](N)CCCCNC(=N)N)C(N)=O | Unstable | 10 (≈ 16.1 µg/mL) | 2.5 (≈ 4.03 µg/mL) | 20 (≈ 32.3 µg/mL) | 2.5 (≈ 4.03 µg/mL) |
| N=C(N)NCCC[C@H](NC(=O)[C@H](Cc1c[nH]c2ccccc12)NC(=O)[C@H](Cc1c[nH]c2ccccc12)NC(=O)[C@H](CCCCN)NC(=O)[C@@H](N)CCCNC(=N)N)C(=O)N[C@@H](Cc1c[nH]c2ccccc12)C(=O)N[C@@H](Cc1c[nH]c2ccccc12)C(=O)N[C@@H](CCCCN)C(=O)N[C@@H](CCCCN)C(N)=O (H-RKWWRWWKK-NH2) | Unstable | > 40 | 2.5 (≈ 3.65 µg/mL) | > 40 | 10 (≈ 14.6 µg/mL) |
| CC[C@H](C)[C@H](NC(=O)[C@H](Cc1c[nH]c2ccccc12)NC(=O)[C@H](CCN)NC(=O)[C@H](Cc1c[nH]c2ccccc12)NC(=O)[C@H](Cc1c[nH]c2ccccc12)NC(=O)[C@H](CCN)NC(=O)[C@@H](N)CCN)C(=O)N[C@@H](CCN)C(=O)N[C@@H](Cc1c[nH]c2ccccc12)C(N)=O (H-[Dab][Dab]WW[Dab]WI[Dab]W-NH2) | Unstable | 10 (≈ 12.8 µg/mL) | 2.5 (≈ 3.19 µg/mL) | 5 (≈ 6.38 µg/mL) | 2.5 (≈ 3.19 µg/mL) |
| N=C(N)NCCC[C@@H](NC(=O)[C@@H](CCCNC(=N)N)NC(=O)[C@@H](Cc1c[nH]c2ccccc12)NC(=O)[C@@H](Cc1c[nH]c2ccccc12)NC(=O)[C@@H](CCCCN)NC(=O)[C@@H](Cc1c[nH]c2ccccc12)NC(=O)[C@@H](Cc1c[nH]c2ccccc12)NC(=O)[C@@H](CCCNC(=N)N)NC(=O)[C@H](N)CCCCN)C(N)=O | Stable | 20 (≈ 29.7 µg/mL) | 1.25 (≈ 1.86 µg/mL) | 20 (≈ 29.7 µg/mL) | 5 (≈ 7.43 µg/mL) |
| NCC[C@H](NC(=O)[C@H](CCN)NC(=O)[C@H](Cc1c[nH]c2ccccc12)NC(=O)[C@H](Cc1c[nH]c2ccccc12)NC(=O)[C@H](CCN)NC(=O)[C@H](Cc1c[nH]c2ccccc12)NC(=O)[C@H](Cc1c[nH]c2ccccc12)NC(=O)[C@H](CCN)NC(=O)[C@@H](N)CCN)C(N)=O (H-[Dab][Dab]WW[Dab]WW[Dab][Dab]-NH2) | Stable | 20 (≈ 25.2 µg/mL) | 2.5 (≈ 3.16 µg/mL) | 80 (≈ 101 µg/mL) | 5 (≈ 6.31 µg/mL) |
